The target of assay [1] is T1, Glucagon-like peptide 1 receptor (Rattus norvegicus, UniProt P32301).
T1 sequence (P32301 whole entry): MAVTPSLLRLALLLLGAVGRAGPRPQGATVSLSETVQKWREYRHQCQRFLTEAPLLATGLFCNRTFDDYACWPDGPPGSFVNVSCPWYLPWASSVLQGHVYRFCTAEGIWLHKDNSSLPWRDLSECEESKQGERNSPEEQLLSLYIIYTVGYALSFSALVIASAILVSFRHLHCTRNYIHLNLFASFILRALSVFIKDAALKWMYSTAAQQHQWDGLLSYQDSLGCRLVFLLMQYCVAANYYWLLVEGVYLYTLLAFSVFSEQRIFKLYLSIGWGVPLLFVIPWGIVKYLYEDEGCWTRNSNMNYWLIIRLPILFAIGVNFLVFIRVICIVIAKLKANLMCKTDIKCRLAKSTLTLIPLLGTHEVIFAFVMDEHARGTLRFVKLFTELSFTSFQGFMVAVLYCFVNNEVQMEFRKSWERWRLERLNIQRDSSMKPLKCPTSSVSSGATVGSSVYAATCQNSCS
The assay can be described thus: Agonist activity at rat GLP1R expressed in HEK293 cells assessed as stimulation of cAMP levels incubated for 6 hrs by multiple response element/cAMP response element (MRE/CRE)-driven reporter gene assay. Format: functional, cell-based. The method in brief: (§1)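 Stable HEK293 line co-expressing rat GLP-1R (pCMV-Tag2B) and a luciferase reporter with 3× MRE plus 1× CRE, seeded at 40000 cells/well and cultured overnight. Compounds in DMSO or GLP-1(7−37) were added for 6 h, then cells were lysed and luciferase read (Steady-Glo). The 10 nM GLP-1 maximum was taken as 100%. Mean ± SEM of two independent experiments; some values come from a single run.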

In assay [2] the target is T1, Glucagon-like peptide 1 receptor. The assay can be described thus: Inhibition of [125I]GLP1 (7-36) amide binding to rat GLP1R expressed in HEK293 cells. Format: cell-based. The method, boiled down:
(§2)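 Membranes (17 μg protein) from HEK293 cells stably expressing rat GLP-1R were preincubated 5 h at 4 °C with FlashBlue beads (150 μg). Then 40 pM [125I]GLP-1(7−36) amide or [125I]Exendin(9−39) was added with aprotinin 2 μg/mL, leupeptin 100 μM and test compound at varied concentrations. Incubated overnight at 4 °C, then bound radioactivity counted. Mean ± SEM of two independent experiments.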

In assay [3] the target is T2, Glucagon-like peptide 1 receptor (Rattus norvegicus) (UniProt P32301).
T2 sequence (whole entry): T1 sequence (P32301 whole entry)
The assay can be described thus: Inhibition of [125I]Exendin (9-39) binding to rat GLP1R expressed in HEK293 cells. Further details: concentration or dose not given beside the values. Format: cell-based. The conditions noted are these: concentration not given here. The method in brief: as §2

Assay [4] has as its target T2, Glucagon-like peptide 1 receptor (Rattus norvegicus). Put plainly: Agonist activity at rat GLP1R expressed in HEK293 cells assessed as stimulation of cAMP levels incubated for 6 hrs by multiple response element/cAMP response element (MRE/CRE)-driven reporter gene assay relative to 10 nM GLP1. Format: functional, cell-based. The method, boiled down: as §1
For assay [5] the target is unchanged. Put plainly: Inhibition of [125I]GLP1 (7-36) amide binding to rat GLP1R expressed in HEK293 cells relative to untreated control. The conditions noted are these: concentration not given here. Further details: concentration or dose not given beside the values. Format: cell-based. The method, boiled down: as §2

As to `COc1cc([C@H]2[C@](NC(=O)c3ccc(NC(=O)OC(C)(C)C)cc3)(C(=O)O)[C@@H](c3ccc(OC(=O)C(C)C)c(OC)c3)[C@]2(NC(=O)c2ccc(NC(=O)OC(C)(C)C)cc2)C(=O)O)ccc1OC(=O)C(C)C`, the EC50 in assay [1] was determined as 1.38 µM. In assay [2], the IC50 turned out to be 7.5 µM. Moreover, the values for the inhibition in assay [3] and in assay [5] were 34.8% and 47.2%, respectively. Further, the Efficacy in assay [4] came out at 65%.

On to `COc1cc([C@H]2[C@](NC(=O)c3ccc(NC(=O)C4CC4)cc3)(C(=O)O)[C@@H](c3ccc(OC(=O)c4cccs4)c(OC)c3)[C@]2(NC(=O)c2ccc(NC(=O)C3CC3)cc2)C(=O)O)ccc1OC(=O)c1cccs1`, for which the EC50 in assay [1] amounted to 0.148 µM. The same compound gave an IC50 in assay [2] of 1.2 µM. For the same compound, the inhibition came to 67.8% in assay [3] and 86.4% in assay [5]. Further, the Efficacy in assay [4] is 84.2%.

Take `COc1cc([C@H]2[C@](NC(=O)c3ccc(NC(=O)CCl)cc3)(C(=O)O)[C@@H](c3ccc(OC(=O)c4cccs4)c(OC)c3)[C@]2(NC(=O)c2ccc(NC(=O)CCl)cc2)C(=O)O)ccc1OC(=O)c1cccs1`: in assay [1], the EC50 stood at 3.8 µM. In assay [2], this compound returned an IC50 of 8.5 µM. In addition, the inhibition is 32.9% in assay [3] and 43.8% in assay [5]. Moreover, the Efficacy in assay [4] was found to be 58%.

In the case of `COc1cc([C@H]2[C@](NC(=O)c3ccc(NC(=O)OC(C)(C)C)cc3)(C(=O)O)[C@@H](c3ccc(OC(=O)c4cccs4)c(OC)c3)[C@@]2(NC(=O)c2ccc(NC(=O)OC(C)(C)C)cc2)C(=O)O)ccc1OC(=O)c1cccs1`, the EC50 in assay [1] is greater than 20 µM. This compound also registered an IC50 in assay [2] of 3.6 µM. Further, the inhibition in assay [3] is 55.9%; in assay [5], 64.7%. Besides, in assay [4], the Efficacy was less than 15%.

As for `CCOc1cc([C@H]2[C@](NC(=O)c3ccc(NC(=O)OC(C)(C)C)cc3)(C(=O)O)[C@@H](c3ccc(OC(=O)c4cccs4)c(OCC)c3)[C@]2(NC(=O)c2ccc(NC(=O)OC(C)(C)C)cc2)C(=O)O)ccc1OC(=O)c1cccs1`, in assay [1], the EC50 was found to be 0.326 µM. Further, the IC50 in assay [2] is 3.1 µM. Also, the inhibition in assay [3] was less than 15%; in assay [5] it was 50.2%. Besides, the Efficacy in assay [4] worked out at 85.6%.

Take `COc1cc([C@H]2[C@](NC(=O)c3ccc(NC(=O)OC(C)(C)C)cc3)(C(=O)O)[C@@H](c3ccc(OC(=O)C4CCCCC4)c(OC)c3)[C@]2(NC(=O)c2ccc(NC(=O)OC(C)(C)C)cc2)C(=O)O)ccc1OC(=O)C1CCCCC1`: the EC50 in assay [1] is greater than 20 µM. The IC50 in assay [2] was greater than 20 µM. Also, the inhibition in assay [3] and in assay [5] was less than 15% throughout. Besides, the Efficacy in assay [4] was less than 15%.

Take `COc1cc([C@H]2[C@](NC(=O)c3ccc(NC(=O)OC(C)(C)C)cc3)(C(=O)O)[C@@H](c3ccc(OC(=O)c4ccc(C)s4)c(OC)c3)[C@]2(NC(=O)c2ccc(NC(=O)OC(C)(C)C)cc2)C(=O)O)ccc1OC(=O)c1ccc(C)s1`: the EC50 in assay [1] was 19.1 µM. The IC50 in assay [2] was found to be 17.5 µM. The inhibition worked out at 29.4% in assay [3] and 40.1% in assay [5]. The Efficacy in assay [4] was determined as 67%.

Regarding `COc1cc([C@H]2[C@](NC(=O)c3ccc(NC(=O)OC(C)(C)C)cc3)(C(=O)O)[C@@H](c3ccc(OC(C)=O)c(OC)c3)[C@]2(NC(=O)c2ccc(NC(=O)OC(C)(C)C)cc2)C(=O)O)ccc1OC(C)=O`, in assay [1], the concentration giving a half-maximal response (EC50) was 8.31 µM. Also, the results for the inhibition in assay [3] and in assay [5] were less than 15% and 43.6%, respectively. Also, the Efficacy in assay [4] is 43.6%.

As for `COc1cc([C@H]2[C@](NC(=O)c3ccc(NC(=O)OC(C)(C)C)cc3)(C(=O)O)[C@@H](c3ccc(NC(C)=O)c(OC)c3)[C@]2(NC(=O)c2ccc(NC(=O)OC(C)(C)C)cc2)C(=O)O)ccc1NC(C)=O`, the EC50 in assay [1] is greater than 20 µM. In addition, the values for the inhibition in assay [3] and in assay [5] were 9.4% and 32.5%, respectively. Besides, the Efficacy in assay [4] was less than 15%.

`COc1cc([C@H]2[C@](NC(=O)c3ccc(NC(=O)OC(C)(C)C)cc3)(C(=O)O)[C@@H](c3ccc(OC(=O)c4cccs4)c(OC)c3)[C@]2(NC(=O)c2ccc(NC(=O)OC(C)(C)C)cc2)C(=O)O)ccc1OC(=O)c1cccs1` (stereo in doubt): the EC50 in assay [1] stood at 0.371 µM. Besides, the IC50 in assay [2] is 0.6 µM.

As to `COc1ccc([C@H]2[C@](NC(=O)c3ccc(NC(=O)OC(C)(C)C)cc3)(C(=O)O)[C@@H](c3ccc(OC)cc3)[C@]2(NC(=O)c2ccc(NC(=O)OC(C)(C)C)cc2)C(=O)O)cc1`, the EC50 in assay [1] worked out at 9.4 µM. For the same compound, the inhibition in assay [3] stood at 2.4%; in assay [5] it was 7.45%. Also, the Efficacy in assay [4] amounted to 7.5%.

Take `COc1cc([C@H]2[C@](NC(=O)c3ccc(NC(=O)C4CCCCC4)cc3)(C(=O)O)[C@@H](c3ccc(OC(=O)c4cccs4)c(OC)c3)[C@]2(NC(=O)c2ccc(NC(=O)C3CCCCC3)cc2)C(=O)O)ccc1OC(=O)c1cccs1`: the IC50 in assay [2] was found to be 1 µM. The inhibition in assay [3] worked out at 54.8%; in assay [5], 58.9%. Further, the Efficacy in assay [4] came out at 25%.

For the compound `COc1cc([C@H]2[C@](NC(=O)c3ccc(NC(=O)OC(C)(C)C)cc3)(C(=O)O)[C@@H](c3ccc(OC(=O)c4cccs4)c(OC)c3)[C@]2(NC(=O)c2ccc(NC(=O)OC(C)(C)C)cc2)C(=O)O)ccc1OC(=O)c1cccs1` (stereo in doubt; 3), the EC50 in assay [1] came to 0.847 µM. In assay [2], this compound had a half-maximal inhibitory concentration (IC50) of 1.6 µM.

In assay [2], `COc1cc([C@H]2[C@](NC(=O)c3ccc(NC(=O)C45CC6CC(CC(C6)C4)C5)cc3)(C(=O)O)[C@@H](c3ccc(OC(=O)c4cccs4)c(OC)c3)[C@]2(NC(=O)c2ccc(NC(=O)C34CC5CC(CC(C5)C3)C4)cc2)C(=O)O)ccc1OC(=O)c1cccs1` returned an IC50 of 8 µM. The values for the inhibition in assay [3] and in assay [5] were 46.8% and 50.7%, respectively. Further, in assay [4], the Efficacy is 6%.

Compound `COc1cc([C@H]2[C@](NC(=O)c3ccc(NC(=O)CO)cc3)(C(=O)O)[C@@H](c3ccc(OC(=O)c4cccs4)c(OC)c3)[C@]2(NC(=O)c2ccc(NC(=O)CO)cc2)C(=O)O)ccc1OC(=O)c1cccs1` returned an IC50 in assay [2] of 8.1 µM. The inhibition in assay [3] is 52.7%; in assay [5], 59.3%. In addition, the Efficacy in assay [4] came out at 38%.

On to `COc1cc([C@H]2[C@](NC(=O)c3ccc(NC(=O)Nc4cccc(F)c4)cc3)(C(=O)O)[C@@H](c3ccc(OC(=O)c4cccs4)c(OC)c3)[C@]2(NC(=O)c2ccc(NC(=O)Nc3cccc(F)c3)cc2)C(=O)O)ccc1OC(=O)c1cccs1`, for which the EC50 in assay [1] came to 2.71 µM. For the same compound, the inhibition in assay [3] was determined as 4.7%; in assay [5], 3.2%. Also, in assay [4], the Efficacy worked out at 7.7%.

`COc1cc([C@H]2[C@](NC(=O)c3ccc(NC(=O)OC(C)(C)C)cc3)(C(=O)O)[C@H](c3ccc(OC(=O)c4cccs4)c(OC)c3)[C@@]2(NC(=O)c2ccc(NC(=O)OC(C)(C)C)cc2)C(=O)O)ccc1OC(=O)c1cccs1` yielded an IC50 in assay [2] of 4.3 µM. Moreover, the inhibition in assay [3] stood at 56.3%; in assay [5], 42%. The Efficacy in assay [4] was determined as 16.5%.

As for `COc1cc([C@H]2[C@](NC(=O)c3ccc(NC(=O)OC(C)(C)C)cc3)(C(=O)O)[C@@H](c3ccc(OC(=O)c4ccco4)c(OC)c3)[C@]2(NC(=O)c2ccc(NC(=O)OC(C)(C)C)cc2)C(=O)O)ccc1OC(=O)c1ccco1`, the EC50 in assay [1] is greater than 20 µM. Besides, the values for the inhibition in assay [3] and in assay [5] were 8.3% and 27.6%, respectively. Besides, the Efficacy in assay [4] was less than 15%.

For the compound `CC(=O)Nc1ccc([C@H]2[C@](NC(=O)c3ccc(NC(=O)OC(C)(C)C)cc3)(C(=O)O)[C@@H](c3ccc(NC(C)=O)cc3)[C@]2(NC(=O)c2ccc(NC(=O)OC(C)(C)C)cc2)C(=O)O)cc1`, in assay [1], the EC50 is greater than 20 µM. Also, the inhibition in assay [3] worked out at 2.8%; in assay [5], 12.1%. In assay [4], the Efficacy was less than 15%.

With `COc1cc([C@H]2[C@](NC(=O)c3ccc(NC(=O)OC(C)(C)C)cc3)(C(=O)O)[C@@H](c3ccc(OCc4ccccc4)c(OC)c3)[C@]2(NC(=O)c2ccc(NC(=O)OC(C)(C)C)cc2)C(=O)O)ccc1OCc1ccccc1`, the EC50 in assay [1] is greater than 20 µM. The inhibition in assay [3] was found to be 14.3%; in assay [5], 10%. In addition, the Efficacy in assay [4] was less than 15%.

With `CCCC(=O)Nc1ccc(C(=O)N[C@]2(C(=O)O)[C@H](c3ccc(OC(=O)c4cccs4)c(OC)c3)[C@@](NC(=O)c3ccc(NC(=O)CCC)cc3)(C(=O)O)[C@@H]2c2ccc(OC(=O)c3cccs3)c(OC)c2)cc1`, the IC50 in assay [2] amounted to 3.4 µM. Moreover, the figures for the inhibition in assay [3] and in assay [5] were 48.2% and 52.4%, respectively. Moreover, the Efficacy in assay [4] turned out to be 50%.
